Data taken from ChEMBL document CHEMBL4219224, “Structure based drug design and in vitro metabolism study: Discovery of N-(4-methylthiophenyl)-N,2-dimethyl-cyclopenta[d]pyrimidine as a potent microtubule targeting agent” (Bioorg Med Chem, 2018).

Assays:
MOLT-4 = experiment: Growth inhibition of human MOLT4 cells incubated for 48 hrs by sulforhodamine B assay; type: functional; details: MOLT-4, 48 h
KM12 = experiment: Growth inhibition of human KM12 cells incubated for 48 hrs by sulforhodamine B assay; type: functional; details: KM12, 48 h
ACHN = experiment: Growth inhibition of human ACHN cells incubated for 48 hrs by sulforhodamine B assay; type: functional
HCC 2998 = experiment: Growth inhibition of human HCC2998 cells incubated for 48 hrs by sulforhodamine B assay; type: functional; details: HCC 2998, 48 h
NCI-H322M = experiment: Growth inhibition of human NCI-H322M cells incubated for 48 hrs by sulforhodamine B assay; type: functional
MDA-MB-231 = experiment: Growth inhibition of human MDA-MB-231 cells incubated for 48 hrs by sulforhodamine B assay; type: functional; details: MDA-MB-231, 48 h
MDA-MB-435 (human) = experiment: Antiproliferative activity against human MDA-MB-435 cells by SRB assay
CAKI-1 = experiment: Growth inhibition of human Caki1 cells incubated for 48 hrs by sulforhodamine B assay; type: functional; details: CAKI-1, 48 h
HOP-92 = experiment: Growth inhibition of human HOP92 cells incubated for 48 hrs by sulforhodamine B assay; type: functional; details: HOP-92, 48 h
NCI/ADR-RES = experiment: Growth inhibition of human NCI/ADR-RES cells incubated for 48 hrs by sulforhodamine B assay; type: functional
[1] = Induction of microtubule depolymerization in rat A10 cells by indirect immunofluorescence method; type: cell-based
Method in brief: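 A-10 cells, which arrest in interphase, used to score loss of interphase microtubules. EC50 values calculated per an earlier method, minimum of three independent experiments.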

LOX IMVI = experiment: Growth inhibition of human LOXIMVI cells incubated for 48 hrs by sulforhodamine B assay; type: functional
[2] = Inhibition of bovine brain tubulin polymerization assessed as reduction in tubulin assembly pretreated for 15 mins followed by GTP addition by spectrophotometric method; set-up: species or system Bos taurus
Method in brief: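 Placed on ice, then 0.4 mM GTP (final) added. Turbidity read at 350 nm after a jump from 0 °C to 30 °C.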

EKVX = experiment: Growth inhibition of human EKVX cells incubated for 48 hrs by sulforhodamine B assay; type: functional
HT-29 = experiment: Growth inhibition of human HT-29 cells incubated for 48 hrs by sulforhodamine B assay; type: functional; details: HT-29, 48 h
SK-MEL-2 = experiment: Growth inhibition of human SK-MEL-2 cells incubated for 48 hrs by sulforhodamine B assay; type: functional; details: SK-MEL-2, 48 h
CCRF-CEM = experiment: Growth inhibition of human CCRF-CEM cells incubated for 48 hrs by sulforhodamine B assay; type: functional
[3] = Retention time of the compound in human liver microsomes at 20 uM by LC-MS/MS analysis; type: ADME, microsome
Method in brief: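 Human liver microsomes (both genders; 1.0 mg/mL) in 100 mM PBS pH 7.4 with 3 mM MgCl2 and 10 mM NADPH, preincubated at 37 °C. Reaction started with compound at 20 μM final (from DMSO stock); propranolol 5 μM as control. Aliquots at 0 and 60 min quenched in ice-cold ACN. Analysed by LC/MS/MS on a C18 column, 5–75% B gradient over 30 min, ESI.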

PC-3 = experiment: Growth inhibition of human PC3 cells incubated for 48 hrs by sulforhodamine B assay; type: functional; details: PC-3, 48 h
SN12C = experiment: Growth inhibition of human SN12C cells incubated for 48 hrs by sulforhodamine B assay; type: functional
OVCAR-8 = experiment: Growth inhibition of human OVCAR8 cells incubated for 48 hrs by sulforhodamine B assay; type: functional; details: OVCAR-8, 48 h
SK-OV-3 = experiment: Growth inhibition of human SKOV3 cells incubated for 48 hrs by sulforhodamine B assay; type: functional; details: SK-OV-3, 48 h
NCI-H23 = experiment: Growth inhibition of human NCI-H23 cells incubated for 48 hrs by sulforhodamine B assay; type: functional; details: NCI-H23, 48 h
OVCAR-4 = experiment: Growth inhibition of human OVCAR4 cells incubated for 48 hrs by sulforhodamine B assay; type: functional; details: OVCAR-4, 48 h
HOP-62 = experiment: Growth inhibition of human HOP62 cells incubated for 48 hrs by sulforhodamine B assay; type: functional; details: HOP-62, 48 h
786-0 = experiment: Growth inhibition of human 786-0 cells incubated for 48 hrs by sulforhodamine B assay; type: functional; details: 786-0, 48 h
UACC-62 = experiment: Growth inhibition of human UACC62 cells incubated for 48 hrs by sulforhodamine B assay; type: functional; details: UACC-62, 48 h

CSc1ccc(N(C)c2nc(C)nc3c2CCC3)cc1
GI50 (MOLT-4): < 10 nM | GI50 (KM12): < 10 nM | GI50 (ACHN): < 10 nM | GI50 (HCC 2998): < 10 nM | GI50 (NCI-H322M): > 10000 nM | GI50 (MDA-MB-231): < 10 nM | IC50 (MDA-MB-435 (human)): 4.6 nM | GI50 (CAKI-1): < 10 nM | GI50 (HOP-92): < 10 nM | GI50 (NCI/ADR-RES): < 10 nM | EC50 [1]: 13 nM | GI50 (LOX IMVI): < 10 nM | IC50 [2]: 1300 nM | GI50 (EKVX): < 10 nM | GI50 (HT-29): < 10 nM | GI50 (SK-MEL-2): < 10 nM | GI50 (CCRF-CEM): < 10 nM | Retention_time [3]: 17.4 min | GI50 (PC-3): < 10 nM | GI50 (SN12C): < 10 nM | GI50 (OVCAR-8): < 10 nM | GI50 (SK-OV-3): < 10 nM | GI50 (NCI-H23): < 10 nM | GI50 (OVCAR-4): < 10 nM | GI50 (HOP-62): < 10 nM | GI50 (786-0): < 10 nM | GI50 (UACC-62): < 10 nM
